Published values collected from several papers.
ACSL4: Long-chain-fatty-acid--CoA ligase 4 (ACSL4, Homo sapiens, UniProt O60488)
CDK7: Cyclin-dependent kinase 7 (CDK7, Homo sapiens, UniProt P50613)

SMILES | target | test | setting | measurement | value
CCCCC(=O)Nc1ccc(-c2ccc3ncn(CCC)c(=O)c3c2)cn1 | Dual specificity protein kinase TTK (TTK, Homo sapiens, UniProt P33981) | binding, competition with immobilised ligand | 0.5 µM | remaining binding | 64%
CC1(COc2ccc(CC3SC(=O)NC3=O)cc2)CCCCC1 (stereo not drawn) | ACSL4 | enzyme activity, inhibitor | 10 µM | inhibition | 20%
C#Cc1cc(-c2cc(Nc3nc(N[C@@H](C)c4ccc(F)cn4)ncc3Cl)n[nH]2)ccc1C=O | Non-receptor tyrosine-protein kinase TNK1 (TNK1, Homo sapiens, UniProt Q13470) | enzyme activity, inhibitor | 0.2 µM | inhibition | 74.8%
COc1cccc2c(N3CCC(CCP(=O)(O)O)CC3)ncnc12 | Ectonucleotide pyrophosphatase/phosphodiesterase family member 1 (Enpp1, Mus musculus, UniProt P06802) | binding, SPR | – | residence time | 9 min
O=C(/C=C/c1ccc(O)c(O)c1)O[C@H](Cc1ccc(O)c(O)c1)C(=O)O | Peroxiredoxin-1 (PRDX1, Homo sapiens, UniProt Q06830) | thermal stability, DSF | 800 µM | ΔTm | 9.31 °C
C[C@]1(O)CCCN(c2nc(Nc3ccc(S(=O)(=O)N[C@H]4CC[C@H](CN5CCN(c6ccc(C7CCC(=O)NC7=O)cc6F)CC5)CC4)cc3F)ncc2C(F)(F)F)C1 (stereo partly drawn) | CDK7 | binding, competition with immobilised ligand | 1 µM | remaining binding | 85%
C1=C/COCc2cc(ccc2OCCN2CCCC2)Nc2nccc(n2)-c2cccc(c2)COC/1 | Death-associated protein kinase 1 (DAPK1, Homo sapiens, UniProt P53355) | binding | 0.1 µM | remaining binding | 64%
O=C1NC(=O)C(Cc2ccc(N3CCN(c4ccccn4)CC3)cc2)S1 (stereo not drawn) | ACSL4 | enzyme activity, inhibitor | 10 µM | inhibition | 42%
CNS(=O)(=O)c1ccc(Nc2ncc(C(F)(F)F)c(N3CCC[C@](C)(O)C3)n2)c(C)c1 | Serine/threonine-protein kinase RIO3 (RIOK3, Homo sapiens, UniProt O14730) | binding, competition with immobilised ligand | 1 µM | remaining binding | 99%
Cc1cc(F)cc2c(CCC(=O)N[C@@H]3C(=O)NC[C@H]3O)c(-c3ccc(F)cc3)[nH]c12 | 3',5'-cyclic-AMP phosphodiesterase 4D (PDE4D, Homo sapiens, UniProt Q08499) | enzyme activity, inhibitor | 10 µM | inhibition | 17%
CCN1/C(=C/C(C)=O)Sc2ccc(F)cc21 | Prostaglandin E2 receptor EP4 subtype (PTGER4, Homo sapiens, UniProt P35408) | ligand displacement, radioligand | 10 µM | inhibition | 4.39%
Cc1cc(S(=O)(=O)N[C@H]2CC[C@H](CN3CCN(c4ccc(C5CCC(=O)NC5=O)cc4F)CC3)CC2)ccc1Nc1ncc(C(F)(F)F)c(N2CCC[C@](C)(O)C2)n1 (stereo partly drawn) | CDK7 | binding, competition with immobilised ligand | 1 µM | remaining binding | 55%
